Laboratory results: ChEMBL document CHEMBL1138019, “Synthesis and antitumor activity of 4-hydroxycoumarin derivatives” (Bioorg Med Chem Lett, 2004)

How the values were obtained:
Format in all cases: functional, cell-based
XF498 [1] = assay: Concentration required for inhibiting proliferation of human brain tumor cell line XF 498 after 72 hr of incubation was determined; conditions: XF498, 72 h
Summary of the method: (§1)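 SRB assay. Cells were passaged with trypsin-EDTA, seeded at 1–2 · 10^4 cells/well and grown for 24 h. Compounds dissolved in culture medium were added in triplicate and incubated 48 h at 37 C, 5% CO2. Cells were fixed with 10% cold TCA, stained with 0.4% SRB in 1% acetic acid, and the dye was solubilized in 10 mM Tris base (pH 10.5). Absorbance was read at 520 nm. IC50 is the concentration giving 50% inhibition.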

SK-MEL-2 [2] = assay: Concentration required for inhibiting proliferation of human melanoma tumor cell line SK-MEL-2 after 72 hr of incubation was determined; conditions: SK-MEL-2, 72 h; summary of the method: as §1
HCT-15 = assay: Concentration required for inhibiting proliferation of human colon tumor cell line HCT-15 after 72 hr of incubation was determined; conditions: HCT-15, 72 h; summary of the method: as §1
SK-OV-3 = assay: Concentration required for inhibiting proliferation of human ovarian tumor cell line SK-OV-3 after 72 hr of incubation was determined; conditions: SK-OV-3, 72 h; summary of the method: as §1
A549 = assay: Concentration required for inhibiting proliferation of human lung tumor cell line A549 after 72 hr of incubation was determined; conditions: A549, 72 h; summary of the method: as §1
XF498 [3] = assay: Concentration required for inhibiting proliferation of human brain tumor cell line XF 498 by 50% after 72 hr of incubation was determined; conditions: XF498, 72 h; summary of the method: as §1
SK-MEL-2 [4] = assay: Concentration required for inhibiting proliferation of human melanoma tumor cell line SK-MEL-2 by 50% after 72 hr of incubation was determined; conditions: SK-MEL-2, 72 h; summary of the method: as §1

Structure (SMILES) | IC50 (XF498 [1]) | IC50 (SK-MEL-2 [2]) | IC50 (HCT-15) | IC50 (SK-OV-3) | IC50 (A549) | IC50 (XF498 [3]) | IC50 (SK-MEL-2 [4])
CCCC1(c2ccccc2)CC(=O)C(C(CC(=O)c2ccc(-c3ccc(Br)cc3)cc2)c2ccccc2)=C(O)O1 (stereo not given) | > 10 µM | > 10 µM | > 10 µM | > 10 µM | > 10 µM |  | 
CCC1(c2ccccc2)CC(=O)C(C2CC(c3ccc(OC)cc3)Cc3ccccc32)=C(O)O1 (stereo not given) | > 10 µM | > 10 µM | > 10 µM | > 10 µM | > 10 µM |  | 
CC1(c2ccccc2)CC(=O)C(C(CC(=O)c2ccc(-c3ccc(Br)cc3)cc2)c2ccccc2)=C(O)O1 (stereo not given) | 6.73 µM | 8.54 µM | 8.59 µM | 5.69 µM | 9.18 µM |  | 
CC1(c2ccccc2)CC(=O)C(C2CC(c3ccc(-c4ccc(Br)cc4)cc3)Cc3ccccc32)=C(O)O1 (stereo not given) | 1.36 µM | 2.05 µM | 1.31 µM | 1.8 µM | 1.83 µM |  | 
COc1cc([C@@H]2c3cc4c(cc3[C@@H](O[C@@H]3O[C@@H]5CO[C@@H](C)O[C@H]5[C@H](O)[C@H]3O)[C@H]3COC(=O)[C@H]23)OCO4)cc(OC)c1O [ETOPOSIDE] |  |  | 1.45 µM | 3.46 µM | 1.06 µM | 3.14 µM | 4.13 µM
CCC1(c2ccccc2)CC(=O)C(C(CC(=O)c2ccc(-c3ccc(Br)cc3)cc2)c2ccccc2)=C(O)O1 (stereo not given) | 6.59 µM | 8.51 µM | 6.71 µM | 5.74 µM | 8.13 µM |  | 
CCC1(c2ccccc2)CC(=O)C(C2CC(c3ccc(OCc4ccc(C(F)(F)F)cc4)cc3)Cc3ccccc32)=C(O)O1 (stereo not given) | > 10 µM | > 10 µM | > 10 µM | > 10 µM | > 10 µM |  | 
CCC1(c2ccccc2)CC(=O)C(C2CC(c3ccc(-c4ccc(Br)cc4)cc3)Cc3ccccc32)=C(O)O1 (stereo not given) | > 10 µM | > 10 µM | > 10 µM | > 10 µM | > 10 µM |  | 
COc1ccc(C2Cc3ccccc3C(C3=C(O)OC(C)(c4ccccc4)CC3=O)C2)cc1 (stereo not given) | > 10 µM | > 10 µM | > 10 µM | > 10 µM | > 10 µM |  | 
CCCC1(CCc2ccccc2)CC(=O)C(C2CC(c3ccc(-c4ccc(Br)cc4)cc3)Cc3ccccc32)=C(O)O1 (stereo not given) | > 10 µM | > 10 µM | > 10 µM | > 10 µM | > 10 µM |  | 
